Only a selection was taken, and hits are over-represented in it overall.
Lung fibro prol: blocks proliferation of human lung fibroblasts; LL 47 human lung fibroblast viability, ATP luminescence; hits give low values; viability, % at 10 µM; 85,000 tested, 1.1% active;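 active = viability at or below 50% in the single dose screen; inactive = viability above 50%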;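 also: compound exposure lasted 72 h before the ATP readout; 100% = median luminescence of untreated cell-only wells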
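Test system: LL 47 human lung fibroblasts / Incubation: 72 h compound exposure at 37 °C after overnight plating / Technique: luminescent ATP detection, CellTiter-Glo / Compound dosing: 0.1% DMSO in all compound wells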
HCT116 bCat-KO: beta-catenin-lacking colon tumor cell growth suppression. 140,000 tested, 1.5% active. viability, % at 10 µM. HCT116 beta-catenin knockout viability, CellTiter-Glo, 60 h; hits give low values;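 active = viability at or under a set limit, the compound median less 4 SD, cut at about 6% in these data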;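 also: 0% = Hyamine 1622 control at 20 µM and 100% = untreated cell control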
HUVEC prolif 384: blocks proliferation of human endothelial cells; viability, % at 10 µM (by protocol); 86,000 tested, 1.1% active; HUVEC proliferation, CellTiter-Glo luminescence, 72 h; hits give low values;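 active = viability at or below 30%; inactive = viability above 30%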;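 also: 100% = median luminescence of DMSO-only cell control wells on each plate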
HCT116 PTEN-null: PTEN-deleted cell growth suppression. HCT116 PTEN-null viability, CellTiter-Glo, 60 h; hits give low values. viability, % at 10 µM. 140,000 tested, 1.2% active;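 active = viability at or below a set limit, 4 SD under the median of all tested compounds, cut at about 3.7% in these data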;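 also: PTEN knockout HCT116 line with beta catenin targeted HCT116 as companion control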
H69AR inhibit: growth inhibitors of human H69AR lung tumor cells. H69AR lung tumor viability, ATP luminescence, 72 h; hits give low values. viability, % at 10 µM. 85,000 tested, 6% active. AID 598;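 active = viability at or below 40%; inactive = viability above 40%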;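 also: multidrug resistant small cell line overexpressing MRP-1 efflux transporter; 100% = mean luminescence of untreated control wells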
* hit, by the source's call.

Screening Cc1ccc(/C=C/C(=O)c2ccccc2)cc1 returned Lung fibro prol 48.7*, HCT116 bCat-KO 0.9*, HUVEC prolif 384 79.3, HCT116 PTEN-null 0.4* and H69AR inhibit 84.8.
CCN(CC)CC(=O)Nc1ccc(-c2nc3cc(NC(=O)CN(CC)CC)ccc3o2)cc1 was read as Lung fibro prol 43.6*, HCT116 bCat-KO 7.6, HUVEC prolif 384 105.5, HCT116 PTEN-null 7.0 and H69AR inhibit 61.3.
`CC(Sc1nnc(NC2CCCCC2)s1)C(=O)Nc1ccc2c(c1)C(=O)c1ccccc1C2=O` (stereo not drawn) gave HCT116 bCat-KO 65.2 and HCT116 PTEN-null 62.9.
`Fc1ccc(N/N=C/C=C/c2ccccc2)c(F)c1` gave HCT116 bCat-KO 74.7 and HCT116 PTEN-null 82.5.
For C=CCn1c(SCC(=O)c2ccc(OC)cc2)nnc1C(C)NC(=O)c1cccs1 (stereo not drawn) the results were Lung fibro prol 113.1, HCT116 bCat-KO 83.4, HUVEC prolif 384 109.8, HCT116 PTEN-null 80.5 and H69AR inhibit 86.2.
Cc1ccc(NC(=O)c2ccc3c(c2)OCCO3)cc1S(=O)(=O)Nc1cccc(Cl)c1 was read as HCT116 bCat-KO 53.6 and HCT116 PTEN-null 46.0.
For COc1cccc(-c2csc(N3CCN(C(=O)NC45CC6CC(CC(C6)C4)C5)CC3)n2)c1 the results were Lung fibro prol 103.0, HCT116 bCat-KO 56.6, HUVEC prolif 384 79.2, HCT116 PTEN-null 58.8 and H69AR inhibit 80.5.
CC(C)[C@H](NS(=O)(=O)c1ccccc1)C(=O)OCn1nnc2ccccc2c1=O was read as Lung fibro prol 91.6, HCT116 bCat-KO 88.4, HUVEC prolif 384 89.7, HCT116 PTEN-null 89.4 and H69AR inhibit 88.9.
Screening N=c1c(C(=O)NCc2ccco2)cc2c(=O)n3ccccc3nc2n1Cc1ccc(Cl)cc1 returned Lung fibro prol 61.1, HCT116 bCat-KO 12.5, HUVEC prolif 384 69.8, HCT116 PTEN-null 10.9 and H69AR inhibit 25.8*.
c1ccc(CSc2nnc(-c3cccnc3)o2)cc1 was read as Lung fibro prol 99.9, HCT116 bCat-KO 95.9, HUVEC prolif 384 87.2, HCT116 PTEN-null 101.0 and H69AR inhibit 34.1*.
`CCOC(=O)C(C(=O)OCC)C(C(=O)OCC)N1CCOCC1` (stereo not drawn) gave Lung fibro prol 1.9*, HCT116 bCat-KO 1.2*, HUVEC prolif 384 2.9*, HCT116 PTEN-null 1.7* and H69AR inhibit 0.7*.
CC(C)c1ccc(CN2CC(C(=O)O)CC2=O)cc1 (stereo not drawn) was read as Lung fibro prol 106.2, HCT116 bCat-KO 95.2, HUVEC prolif 384 106.0, HCT116 PTEN-null 97.6 and H69AR inhibit 108.6.
For COC(=O)c1ccc2nc(C)c(C)nc2c1 the results were HCT116 bCat-KO 98.2 and HCT116 PTEN-null 94.5.
For C=CCNC(=O)c1onc(CSc2ccc(F)cc2)c1C(=O)NCCOC the results were HCT116 bCat-KO 99.7 and HCT116 PTEN-null 81.1.
`CC(=O)c1ccc(NC(=O)Nc2cccc(Cl)c2)cc1` gave Lung fibro prol 98.9, HCT116 bCat-KO 61.4, HUVEC prolif 384 67.6, HCT116 PTEN-null 49.7 and H69AR inhibit 5.0*.
Screening CC1CCCc2sc3nc(N4CCN(CCO)CC4)n4ncnc4c3c21 (stereo not drawn) returned Lung fibro prol 92.6, HCT116 bCat-KO 91.8, HUVEC prolif 384 93.5, HCT116 PTEN-null 92.2 and H69AR inhibit 14.7*.
Screening Cc1cc(NC(=O)CSc2nc3ccccc3c(=O)n2Cc2ccc(F)cc2)no1 returned Lung fibro prol 73.9, HCT116 bCat-KO 101.7, HUVEC prolif 384 71.6, HCT116 PTEN-null 98.7 and H69AR inhibit 39.6*.
`COC(=O)c1ccc(/C=C/C(=O)c2ccc(OC)cc2)cc1` gave HCT116 bCat-KO 11.5 and HCT116 PTEN-null 6.9.
CCCS(=O)(=O)c1c(S(=O)(=O)CCC)c2cc(CC)ccn2c1C(=O)OC was read as Lung fibro prol 91.1, HCT116 bCat-KO 83.6, HUVEC prolif 384 102.5, HCT116 PTEN-null 80.5 and H69AR inhibit 24.2*.
CCOC(=O)N1CCC(n2c(SCC(=O)c3ccccc3)nc3ccsc3c2=O)CC1 was read as HCT116 bCat-KO 85.6 and HCT116 PTEN-null 86.2.
Screening COC(=O)c1ccc(C2C(C(=O)Nc3ccc(C)cc3C)=C(C)Nc3ncnn32)cc1 (stereo not drawn) returned Lung fibro prol 92.9, HCT116 bCat-KO 87.1, HUVEC prolif 384 98.6, HCT116 PTEN-null 90.9 and H69AR inhibit 94.4.
O=C(CSc1nc(-c2ccccc2)cs1)Nc1ccccc1[N+](=O)[O-] was read as HCT116 bCat-KO 80.5 and HCT116 PTEN-null 81.1.
O=S(=O)(c1ccccc1)N(CC(O)Cn1c2ccccc2c2ccccc21)c1ccccc1 (stereo not drawn) was read as HCT116 bCat-KO 16.3 and HCT116 PTEN-null 17.0.
`Cc1cc(NCCCn2ccnc2)n2ncc(-c3ccccc3)c2n1` gave Lung fibro prol 81.9, HCT116 bCat-KO 78.3, HUVEC prolif 384 68.0, HCT116 PTEN-null 76.4 and H69AR inhibit 27.4*.
For S=C1NC2=C(CCC/C2=C\c2ccccc2)C(c2ccccc2)N1 (stereo not drawn) the results were HCT116 bCat-KO 90.6 and HCT116 PTEN-null 94.7.
CCOC(=O)c1csc(Nc2nc3ccc(F)cc3s2)n1 was read as HCT116 bCat-KO 4.7* and HCT116 PTEN-null 5.3.
For CC(C)Oc1ccc(/C(O)=C2/C(=O)C(=O)N(CCCN3CCOCC3)C2c2ccncc2)cc1 (stereo not drawn) the results were Lung fibro prol 104.9, HUVEC prolif 384 96.5 and H69AR inhibit 102.1.
Cc1ccc(C)c(C(=O)COc2ccccc2[N+](=O)[O-])c1 was read as HCT116 bCat-KO 1.9* and HCT116 PTEN-null 1.6*.
Screening CC(C)CNC(=O)c1cc2nc3c(c(C(F)(F)F)n2n1)CCc1ccccc1-3 returned Lung fibro prol 107.2, HCT116 bCat-KO 111.5, HUVEC prolif 384 125.3, HCT116 PTEN-null 98.4 and H69AR inhibit 78.2.
`CCN(CC)S(=O)(=O)c1ccc(S(=O)(=O)Nc2ccc3c(c2)oc2ccccc23)cc1` gave Lung fibro prol 96.5, HCT116 bCat-KO 76.7, HUVEC prolif 384 62.8, HCT116 PTEN-null 75.1 and H69AR inhibit 32.9*.
Cc1onc(-c2ccccc2)c1C(=O)N/N=C/c1ccc([N+](=O)[O-])s1 was read as HCT116 bCat-KO 2.9* and HCT116 PTEN-null 2.6*.
Screening CC(C)(C)n1nnnc1CN(Cc1ccco1)Cc1cc2cc3c(cc2[nH]c1=O)OCO3 returned Lung fibro prol 85.9, HCT116 bCat-KO 76.2, HUVEC prolif 384 81.5, HCT116 PTEN-null 71.0 and H69AR inhibit 35.4*.
For COC(=O)c1ccc(N2CCCCC2)c(NS(=O)(=O)c2ccc(C)cc2)c1 the results were Lung fibro prol 100.8, HCT116 bCat-KO 34.7, HUVEC prolif 384 89.8, HCT116 PTEN-null 52.7 and H69AR inhibit 76.7.
`Cn1c(=O)c2c(SCC(=O)N3CCOCC3)nc(CC(C)(C)C)nc2n(C)c1=O` gave Lung fibro prol 35.5*, HCT116 bCat-KO 49.0, HUVEC prolif 384 45.4, HCT116 PTEN-null 61.0 and H69AR inhibit 24.1*.
